Screens (PubChem)
Sampled rows, rich in hits. Any-hit rate of the full collection: about 1.6%.
Rev-RRE block: inhibitors of HIV-1 Rev-RRE RNA interaction | 0.79% of 97,000 active | inhibition, % at 8 µM | Rev peptide-RRE RNA binding, FRET;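 active means inhibition above the screen-wide mean plus 3 SD, cut at about 35% in these data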
Target sequence (P05866 whole entry, looked up): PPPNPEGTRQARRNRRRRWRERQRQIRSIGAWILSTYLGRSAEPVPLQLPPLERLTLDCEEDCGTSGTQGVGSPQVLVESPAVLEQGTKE
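Test system: Cy5-tagged RRE RNA duplex with fluorescein-tagged Rev peptide; Probe or stimulus: labelled Rev peptide; Schedule: 5 min preincubation and 15 min binding, 25 °C; Signal: FRET fluorescence readout; Evaluation: % inhibition from 671/540 nm acceptor-to-donor ratio, scaled between controls; Control set: DMSO and neomycin B.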
S1P2 agonist: agonists of human S1P2 receptor. S1P2-expressing cell line, agonist reporter read-out. activation, % at 4.5 µM. 0.46% of 97,000 active. AID 729. O95136; in the data active means activation above about 16%
Target sequence (O95136 whole entry, looked up): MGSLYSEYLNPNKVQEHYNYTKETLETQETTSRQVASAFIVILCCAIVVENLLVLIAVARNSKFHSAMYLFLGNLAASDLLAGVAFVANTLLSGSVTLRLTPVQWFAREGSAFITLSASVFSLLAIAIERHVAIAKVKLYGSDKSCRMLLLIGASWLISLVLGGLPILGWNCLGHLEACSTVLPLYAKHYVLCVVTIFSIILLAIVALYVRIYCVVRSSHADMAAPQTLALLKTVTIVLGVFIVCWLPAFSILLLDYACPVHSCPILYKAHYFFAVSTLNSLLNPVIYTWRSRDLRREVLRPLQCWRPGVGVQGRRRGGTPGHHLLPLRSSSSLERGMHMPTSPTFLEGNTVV
S1P2 blocker: blocks the human S1P2 receptor. cell-based S1P2 antagonist assay, inhibition at 5 uM. inhibition, % at 5 µM. 0.21% of 97,000 active; in the data active means inhibition above about 45%;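 further: CRE beta-lactamase reporter cells expressing human S1P2 stimulated with S1P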
GALR2 antag: antagonists of human galanin receptor 2 (GALR2); inhibition, % at 4 µM; AID 828; GALR2-expressing cells, antagonist mode; 0.39% of 140,000 active; in the data active means inhibition above about 27%;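 further: cells stimulated with galanin 1-16 at roughly its EC80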
GALR2 ag: GALR2 (human) receptor agonism; O43603; GALR2-expressing cells, agonist activation read-out; activation, % (concentration not given with the values); 0.48% of 140,000 active; AID 803; in the data active means activation above about 5%, passing the limit was not always enough
A number is an active result; i = inactive; nt = no result given; [ ] = remark or other dose.

SMILES | Rev-RRE block | S1P2 agonist | S1P2 blocker | GALR2 antag | GALR2 ag
Cc1ccc2nc(-c3sc4nc(C)ccc4c3N)[nH]c2c1 | i | i | i | i | i
CC1(C)Cc2c(c(N3CCOCC3)nc3sc(-c4ccc(C(=O)O)o4)c(N)c23)CO1 | 40 | i | i | i | i
COc1ccc(-c2ccc(C3C(C#N)=C(N)Oc4n[nH]c(C)c43)o2)cc1 (stereo unspecified) | 52.3 | i | i | i | i
CN1CC=C2C(C#N)=C(N)C(C#N)(C#N)[C@H](c3ccoc3)[C@H]2C1 | 42 | i | i | i | i
CC(O)CNc1nc2ccccc2n1CC(=O)NCCc1ccc(Cl)cc1 (stereo unspecified) | i | i | i | i | i
CCOc1ccc(C2C=C(c3ccccc3)Nc3ncnn32)cc1 (stereo unspecified) | 39.9 | i | i | i | i
CCN(CC)c1ccc(C=N/C(C#N)=C(\N)C#N)cc1 | 53 | i | i | i | i
Cc1cc(NC(=O)c2cc(-c3cccc(Cl)c3)on2)no1 | i | i | i | i | i
O=C(COC(=O)CNS(=O)(=O)c1c(Cl)cccc1Cl)Nc1cccnc1Cl | nt | nt | nt | i | i
CN1CCc2nc(SCC(=O)Nc3ccc(OC(F)(F)F)cc3)c(C#N)c(-c3cccs3)c2C1 | nt | nt | nt | i | i
Cc1nn(CCO)c2nc(-c3cccs3)cc(C(F)(F)F)c12 | nt | nt | nt | i | i
COc1ccc(/C=N/NC(=O)c2ccc(COc3ccccc3Cl)o2)cc1 | i | i | i | i | i
COc1ccc(OC)c(NC(=O)c2cnc(Nc3ccccc3OC)c3ccccc23)c1 | nt | nt | nt | i | i
CC1CCCC(NC(=O)C2CCN(S(=O)(=O)N3CCCCCC3)CC2)C1C (stereo unspecified) | nt | nt | nt | i | i
O=C(CSc1ccc(Cl)cc1)Nc1cccc(-c2nc3ccccc3[nH]2)c1 | nt | nt | nt | i | 6.2
CCCCNc1c2c3c(cccc3n(C)c1=O)C(=O)c1ccccc1-2 | 142[fluorescence artefact?] | i | i | i | i
CN1CCc2c(sc3c2C(=O)NC(c2cccs2)N3)C1 (stereo unspecified) | 67 | i | i | i | i
Cc1ccc(N/C=C/C(=O)c2sc(-c3ccccc3)nc2C)cc1 | i | i | i | i | i
CCc1nc(SCc2cccnc2)c2c(=O)n(C)c(=O)n(C)c2n1 | i | 17 | i | i | i
NS(=O)(=O)c1cc2c(cc1Cl)NC=NS2(=O)=O | nt | nt | nt | i | i
CCN1C=C(Cc2ccc(OC)cc2)C2=C(C1)C(c1ccc(OC)cc1)C(C#N)=C(N)O2 (stereo unspecified) | 40 | i | i | i | i
CN1C(=O)c2cccc(NCCCN3C(=O)c4ccccc4C3=O)c2C1=O | 58 | i | i | i | i
CCOc1ccc(-c2nn(-c3ccccc3)cc2/C=C2\SC(=S)N(Cc3ccco3)C2=O)cc1 | nt | nt | nt | i | i
CCN1CCc2nc(NC(=O)c3ccc4c(c3)OCCO4)sc2C1 | 36.4 | i | i | i | i
CS(=O)(=O)c1nc(-c2ccc(Br)cc2)cc(-c2ccccc2)c1C#N | i | 19 | i | i | i
SMILES | Rev-RRE block | S1P2 agonist | S1P2 blocker | GALR2 antag | GALR2 ag
CC(=O)N1CCC(O)(c2cccc(C(F)(F)F)c2)CC1 | i | i | i | i | i
N#C/C(=C\N1CCN(Cc2ccc3c(c2)OCO3)CC1)c1nc2ccccc2s1 | 65.2 | i | i | i | i
COc1ccc(-c2ccc3c(N)c(C(=O)c4ccc(OC)c(OC)c4)sc3n2)cc1 | 85[fluorescence artefact?] | i | i | i | i
O=C(NC(Nc1ncc(S(=O)(=O)c2ccc([N+](=O)[O-])cc2)s1)(C(F)(F)F)C(F)(F)F)c1ccc(Cl)cc1 | i | i | 47 | i | i
N#CC1=C(N)C(C#N)(C#N)[C@H](c2ccoc2)[C@H]2CN(Cc3ccccc3)CC=C12 | 100[fluorescence artefact?] | i | i | i | i
O=[N+]([O-])c1ccccc1SN(Cc1ccccc1)c1ccccn1 | nt | nt | nt | i | i
N#CC1=C(N)C(C#N)(C#N)C(c2cccnc2)C2CN(C(=O)OCc3ccccc3)CC=C12 (stereo unspecified) | i | i | i | i | i
Cc1cccc(N2CCN(c3cc(C)nc4nnnn34)CC2C)c1 (stereo unspecified) | nt | nt | nt | i | 5.4
O=C(Nc1ccccc1)OC1CCC2CC1CCC2OC(=O)Nc1ccccc1 (stereo unspecified) | nt | nt | nt | i | i
OCCN1CCN(c2nc(-c3ccccc3)c3cc(Cl)ccc3n2)CC1 | i | 18 | i | i | 19
CSc1ccc(C2NC(=O)c3c(sc4c3CCN(C)C4)N2)cc1 (stereo unspecified) | 84 | i | i | i | i
CC(C)C1N=C2c3ccccc3N=C(SCC(=O)NCCc3ccc(S(N)(=O)=O)cc3)N2C1=O (stereo unspecified) | nt | nt | nt | i | i
